Experimental data as given in ChEMBL document CHEMBL1121714, “Nonsteroidal antiinflammatory agents. 2. Synthesis of 4',5-disubstituted 3-biphenylylacetic acids and their derivatives with antiinflammatory and analgesic activities” (J Med Chem, 1981).

Assays:
Mus musculus = experiment: Analgesic activity against AcOH writhing after po administration.
Rattus norvegicus [1] = experiment: Inhibitory activity on carrageenan-induced paw edema in rats 3h after po administration of 50 mg/kg; type: functional
In short: (§1)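 Oral dosing, screened first at 50 mg/kg and retested at 20 and 10 mg/kg if inhibition was 30% or more. Paw volume was remeasured at 3 h, and the increase was compared with controls to give percent inhibition.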

[2] = Acute toxicity was determined 168 hr after a single ip injection to groups of four male ddY mice.; type: organism-based; settings: mouse, in vivo
In short: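 LD50 calculated by the method of Weil.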

Rattus norvegicus [3] = experiment: Inhibitory activity on carrageenan-induced paw edema in rats 3h after po administration of 20 mg/kg; type: functional
In short: as §1

Rattus norvegicus [4] = experiment: Inhibitory activity on carrageenan-induced paw edema in rats 3h after po administration of 10 mg/kg; type: functional
In short: as §1

Rattus norvegicus [5] = experiment: Inhibitory activity on carrageenan-induced paw edema in rats 3h after administration of 20 mg/kg; type: functional
In short: as §1

Rattus norvegicus [6] = experiment: Inhibitory activity on carrageenan-induced paw edema in rats 3h after po administration of 0.5 mg/kg; type: functional; settings: read-out: Inhibition
Rattus norvegicus [7] = experiment: Inhibitory activity on carrageenan-induced paw edema in rats 3h after po administration of 2 mg/kg; type: functional; settings: read-out: Inhibition
Rattus norvegicus [8] = experiment: Inhibitory activity on carrageenan-induced paw edema in rats 3h after po administration of 5 mg/kg; type: functional; settings: read-out: Inhibition

SMILES	ED50 (Mus musculus) [mg/kg]	inhibition in vivo at 50 mg/kg (Rattus norvegicus [1]) [%]	LD50 at 168 h [2] [mg/kg]	inhibition in vivo at 20 mg/kg (Rattus norvegicus [3]) [%]	inhibition in vivo at 10 mg/kg (Rattus norvegicus [4]) [%]	inhibition in vivo at 20 mg/kg (Rattus norvegicus [5]) [%]	inhibition in vivo at 0.5 mg/kg (Rattus norvegicus [6]) [%]	inhibition in vivo at 2 mg/kg (Rattus norvegicus [7]) [%]	inhibition in vivo at 5 mg/kg (Rattus norvegicus [8]) [%]
COc1ccc(-c2cccc(CC(=O)O)c2)cc1	> 50	11	> 800						
COc1ccc(-c2cc(CC(=O)O)cc(NC(C)=O)c2)cc1	> 50	15	> 800						
O=C(O)Cc1cc(Cl)cc(-c2ccccc2)c1	> 50	32	283	25					
CC(C(=O)O)c1cc(F)cc(-c2ccccc2)c1 (centres undefined)	> 50	31	566						
COc1ccc(-c2cc(Cl)cc(CC(=O)O)c2)cc1	> 50	19	570						
O=C(O)Cc1cccc(-c2ccccc2)c1	> 50	47	566	0					
CC(C(=O)O)c1cc(F)cc(-c2ccc(Cl)cc2)c1 (centres undefined)	> 50	< 39	200	< 26					
COc1ccc(-c2cc(N)cc(CC(=O)O)c2)cc1	> 50	0	800						
Nc1cc(CC(=O)O)cc(-c2ccc(Cl)cc2)c1	> 50	16	400						
COc1ccc(-c2cccc(C(C)C(=O)O)c2)cc1 (centres undefined)	> 50	0	566						
CC(C(=O)O)c1cccc(-c2ccccc2)c1 (centres undefined)	26.8	17	566						
Nc1cc(CC(=O)O)cc(-c2ccccc2)c1	> 50	0	566						
CC(=O)Nc1cc(CC(=O)O)cc(-c2ccc(Cl)cc2)c1	> 50	0	476						
COc1ccc(-c2cc(Cl)cc(C(C)C(=O)O)c2)cc1 (centres undefined)	> 50	8	283						
O=C(O)Cc1cc(Cl)cc(-c2ccc(Cl)cc2)c1	> 50	45	283	29					
CC(C(=O)O)c1cc(Cl)cc(-c2ccc(Cl)cc2)c1 (centres undefined)	> 50	< 41	200	< 33					
CC(=O)Nc1cc(CC(=O)O)cc(-c2ccccc2)c1	> 50	5	> 800						
CC(C(=O)O)c1cc(Cl)cc(-c2ccccc2)c1 (centres undefined)	> 50	4	168						
CC(C(=O)O)c1cccc(-c2ccc(Cl)cc2)c1 (centres undefined)	45	35	283	31					
O=C(O)Cc1cccc(-c2ccc(Cl)cc2)c1	> 50	44	238	< 25					
O=C(O)Cc1cc(F)cc(-c2ccc(Cl)cc2)c1	> 50	38	283	16					
O=C(O)Cc1cc(F)cc(-c2ccccc2)c1	> 50	50	566		26	45			
COc1cc(CC(=O)O)cc(-c2ccc(Cl)cc2)c1	16.1	53		65	39				
COc1ccc2c(c1)c(CC(=O)O)c(C)n2C(=O)c1ccc(Cl)cc1 [INDOMETHACIN]	3.1						19	25	45
